We go through 28 compounds from ChEMBL document CHEMBL3758148, “4-Phenylpyridin-2-one Derivatives: A Novel Class of Positive Allosteric Modulator of the M1 Muscarinic Acetylcholine Receptor” (J Med Chem, 2016).

The target in assay [1] is T1, Muscarinic acetylcholine receptor M1 (Homo sapiens) (UniProt P11229).
T1 sequence (whole entry): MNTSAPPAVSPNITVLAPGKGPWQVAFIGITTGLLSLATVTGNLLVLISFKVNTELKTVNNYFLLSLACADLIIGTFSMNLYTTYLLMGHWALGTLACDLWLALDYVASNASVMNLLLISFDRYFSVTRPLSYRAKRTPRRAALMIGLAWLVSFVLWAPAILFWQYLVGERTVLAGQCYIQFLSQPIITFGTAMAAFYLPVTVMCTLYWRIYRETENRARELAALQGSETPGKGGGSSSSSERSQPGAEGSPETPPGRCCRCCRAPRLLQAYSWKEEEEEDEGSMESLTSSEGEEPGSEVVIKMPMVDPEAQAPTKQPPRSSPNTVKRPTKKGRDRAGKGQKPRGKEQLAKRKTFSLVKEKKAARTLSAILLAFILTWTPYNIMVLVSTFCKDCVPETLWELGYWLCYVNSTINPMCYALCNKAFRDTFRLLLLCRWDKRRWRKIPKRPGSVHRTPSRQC
Briefly: Allosteric agonist activity at human muscarinic M1 receptor expressed in CHO Flp-In cells assessed as intrinsic activity measured as IP1 accumulation after 1 hr by HTRF method. The format is functional, cell-based. The method, boiled down:
(§1)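 Suspended Flp-In CHO cells stably expressing hM1, stimulated at 10⁶ cells/ml in HEPES buffer with 50 mM LiCl, pH 7.4, using increasing ACh with or without increasing modulator, 1 h at 37 °C, 5% CO2. IP1 read by HTRF (665/590 nm ratio). Curves fitted globally to the operational model of allosterism, with KB fixed from binding. Mean ± SEM, ≥3 experiments in duplicate.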
For orientation: TR-FRET usually uses a lanthanide donor and a delayed reading to cut background.

Assay [2] concerns the target T1, Muscarinic acetylcholine receptor M1 (Homo sapiens). Description: Positive allosteric modulation of human muscarinic M1 receptor expressed in CHO Flp-In cells assessed as functional cooperativity with acetylcholine measured as IP1 accumulation after 1 hr by HTRF method. The assay is classed as cell-based. The method, boiled down:
as §1

The target is the same in assay [3]. Briefly: Displacement of [3H]NMS from human muscarinic M1 receptor expressed in CHO Flp-In cells after 1 hr by microbeta liquid scintillation counting-based radioligand binding assay. The assay is classed as cell-based. The method, boiled down:
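Intact adherent Flp-In CHO cells expressing hM1 (10⁴ cells/well), incubated with 0.2 nM [3H]NMS, varying ACh and modulator in HEPES-buffered saline pH 7.4 for 1 h at 37 °C. Washed with ice-cold 0.9% NaCl, then scintillation counted. Fitted to an allosteric ternary complex model with [3H]NMS KA 0.2 nM. Mean ± SEM, ≥3 experiments in duplicate.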
(In general: Loss of bound radioactivity is the signal in a displacement assay; it reports binding, not function.)

By pKb is commonly meant the negative decadic logarithm of the Kb, by convention in mol/L. As for `CC(C)n1cc(-c2ccc(COc3ccccc3-c3ccn([C@H]4CCCC[C@@H]4O)c(=O)c3)cc2)cn1` (racemic), in assay [1], the Intrinsic activity is 0.47 and the log(IA) is -0.33. For the same compound, the log(activity) in assay [2] was 1.93. In assay [3], this compound gave a Kb of 27 µM and a pKb of 4.57.

`CCCCn1cc(-c2ccc(COc3ccccc3-c3ccn([C@H]4CCCC[C@@H]4O)c(=O)c3)cc2)cn1` (racemic): in assay [1], the Intrinsic activity is 0.5 and the log(IA) was -0.3. The log(activity) in assay [2] was 0.75. In assay [3], this compound had a Kb of 14 µM and a pKb of 4.86.

For `CCCn1cc(-c2ccc(COc3ccccc3-c3ccn([C@H]4CCCC[C@@H]4O)c(=O)c3)cc2)cn1` (racemic), in assay [1], the Intrinsic activity came out at 0.3 and the log(IA) was -0.52. Also, the log(activity) in assay [2] worked out at 1.78. For the same compound, in assay [3], the Kb was determined as 23 µM and the negative-log Kb (pKb) is 4.64.

`CCn1cc(-c2ccc(COc3ccccc3-c3ccn([C@H]4CCCC[C@@H]4O)c(=O)c3)cc2)cn1` (racemic): in assay [1], the Intrinsic activity came out at 0.89 and the log(IA) was -0.05. For the same compound, in assay [2], the log(activity) is 2.26. In assay [3], this compound displayed a Kb of 41 µM and a pKb of 4.38.

`COC(=O)c1ccc(COc2ccccc2-c2ccn([C@H]3CCCC[C@@H]3O)c(=O)c2)cc1` (racemic): in assay [1], the Intrinsic activity was 0.54 and the log(IA) was -0.26. The log(activity) in assay [2] came to 0.96. In assay [3], this compound gave a Kb of 87 µM and a pKb of 4.06.

With `COC(=O)c1cccc(COc2ccccc2-c2ccn([C@H]3CCCC[C@@H]3O)c(=O)c2)c1` (racemic), in assay [1], the Intrinsic activity was 0.15 and the log(IA) was -0.82. Besides, the log(activity) in assay [2] was 0.52. Moreover, in assay [3], the Kb is 100 µM and the pKb amounted to 3.99.

For the compound `Cn1cc(-c2ccc(CNc3ccccc3-c3ccn([C@H]4CCCC[C@@H]4O)c(=O)c3)cc2)cn1` (racemic), in assay [1], the Intrinsic activity came out at 0.44 and the log(IA) was -0.36. The log(activity) in assay [2] stood at 1.44. Further, in assay [3], the Kb was 66 µM and the negative-log Kb (pKb) was 4.18.

For the compound `Cn1cc(-c2ccc(COc3c(F)ccc(F)c3-c3ccn([C@H]4CCCC[C@@H]4O)c(=O)c3)cc2)cn1` (racemic), in assay [1], the Intrinsic activity came to 1.34 and the log(IA) is 0.13. The log(activity) in assay [2] was -0.41. For the same compound, in assay [3], the Kb stood at 42 µM and the negative-log Kb (pKb) was 4.38.

In the case of `Cn1cc(-c2ccc(COc3ccccc3-c3cc(=O)n([C@H]4CCCC[C@@H]4O)cn3)cc2)cn1` (racemic), in assay [1], the Intrinsic activity worked out at 2.51 and the log(IA) was 0.4. Further, the log(activity) in assay [2] came to 2.75. In assay [3], this compound came in with a Kb of 13 µM and a pKb of 4.88.

Take `Cn1cc(-c2ccc(COc3ccccc3-c3ccn([C@H]4CCCC[C@@H]4O)c(=O)c3)c(F)c2)cn1` (racemic): in assay [1], the Intrinsic activity worked out at 0.43 and the log(IA) is -0.37. For the same compound, the log(activity) in assay [2] was 1.93. In assay [3], this compound registered a Kb of 31 µM and a negative-log Kb (pKb) of 4.51.

As to `Cn1cc(-c2ccc(COc3ccccc3-c3ccn([C@H]4CCCC[C@@H]4O)c(=O)c3)cn2)cn1` (racemic), the log(IA) in assay [1] was -3. In addition, the log(activity) in assay [2] is 2.15. In assay [3], this compound returned a Kb of 32 µM and a negative-log Kb (pKb) of 4.5.

As for `N#Cc1ccc(COc2ccccc2-c2ccn([C@H]3CCCC[C@@H]3O)c(=O)c2)cc1` (racemic), in assay [1], the Intrinsic activity is 0.19 and the log(IA) was -0.73. Also, the log(activity) in assay [2] stood at 0.49. Also, in assay [3], the Kb came to 14 µM and the pKb stood at 4.85.

For `N#Cc1cccc(COc2ccccc2-c2ccn([C@H]3CCCC[C@@H]3O)c(=O)c2)c1` (racemic), in assay [1], the Intrinsic activity is 0.25 and the log(IA) is -0.59. For the same compound, in assay [2], the log(activity) turned out to be 0.88. In assay [3], this compound came in with a Kb of 87 µM and a pKb of 4.06.

For `NC(=O)c1ccc(COc2ccccc2-c2ccn([C@H]3CCCC[C@@H]3O)c(=O)c2)cc1` (racemic), in assay [1], the Intrinsic activity was found to be 0.89 and the log(IA) worked out at 0.05. Besides, the log(activity) in assay [2] was 2.36. In assay [3], this compound came in with a Kb of 22 µM and a negative logarithm of the Kb (pKb) of 4.66.

For `NC(=O)c1cccc(COc2ccccc2-c2ccn([C@H]3CCCC[C@@H]3O)c(=O)c2)c1` (racemic), in assay [1], the log(IA) was -3. The log(activity) in assay [2] was found to be 0.87. In assay [3], this compound registered a Kb of 91 µM and a negative-log Kb (pKb) of 4.04.

`O=C(O)c1cccc(COc2ccccc2-c2ccn([C@H]3CCCC[C@@H]3O)c(=O)c2)c1` (racemic): in assay [1], the Intrinsic activity was 0.2 and the log(IA) is -0.69. For the same compound, the log(activity) in assay [2] worked out at 1.08. In assay [3], this compound gave a Kb of 91 µM and a pKb of 4.04.

On to `O=c1cc(-c2ccccc2NCc2ccc(-c3cccnc3)cc2)ccn1[C@H]1CCCC[C@@H]1O` (racemic), for which, in assay [1], the Intrinsic activity worked out at 0.74 and the log(IA) was -0.13. For the same compound, the log(activity) in assay [2] is 0.47. In assay [3], this compound came in with a Kb of 21 µM and a negative-log Kb (pKb) of 4.67.

Take `O=c1cc(-c2ccccc2OCc2ccc(-c3cccnc3)cc2)ccn1[C@H]1CCCC[C@@H]1O` (racemic): in assay [1], the Intrinsic activity was 0.38 and the log(IA) is -0.42. The log(activity) in assay [2] stood at 1.29. In assay [3], this compound showed a Kb of 19 µM and a negative logarithm of the Kb (pKb) of 4.72.

For the compound `O=c1cc(-c2ccccc2OCc2ccc(-c3ccncc3)cc2)ccn1[C@H]1CCCC[C@@H]1O` (racemic), in assay [1], the Intrinsic activity came to 0.43 and the log(IA) is -0.37. Moreover, the log(activity) in assay [2] came out at 1.01. In assay [3], this compound yielded a Kb of 11 µM and a negative-log Kb (pKb) of 4.95.

As for `O=c1cc(-c2ccccc2OCc2ccc(-c3cn[nH]c3)cc2)ccn1[C@H]1CCCC[C@@H]1O` (racemic), in assay [1], the Intrinsic activity was found to be 1.1 and the log(IA) came to 0.04. Also, the log(activity) in assay [2] worked out at 0.68. In assay [3], this compound had a Kb of 28 µM and a pKb of 4.56.

In the case of `O=c1cc(-c2ccccc2OCc2ccc(-c3cncnc3)cc2)ccn1[C@H]1CCCC[C@@H]1O` (racemic), in assay [1], the Intrinsic activity came out at 0.16 and the log(IA) is -0.8. Also, the log(activity) in assay [2] was 1.34. In assay [3], the Kb worked out at 35 µM and the pKb came out at 4.45.

Regarding `O=c1cc(-c2ccccc2OCc2ccc(-c3cnn(C4CCCC4)c3)cc2)ccn1[C@H]1CCCC[C@@H]1O` (racemic), in assay [1], the Intrinsic activity turned out to be 0.38 and the log(IA) is -0.42. The log(activity) in assay [2] is 1.92. In assay [3], this compound showed a Kb of 4 µM and a negative-log Kb (pKb) of 5.45.

On to `O=c1cc(-c2ccccc2OCc2ccc(-c3cnn(C4CCCCC4)c3)cc2)ccn1[C@H]1CCCC[C@@H]1O` (racemic), for which, in assay [1], the Intrinsic activity is 0.51 and the log(IA) is -0.29. Moreover, in assay [2], the log(activity) is 0.63. In assay [3], the Kb came to 2 µM and the pKb was 5.67.

Take `O=c1cc(-c2ccccc2OCc2ccc(-c3cnn(CC4CC4)c3)cc2)ccn1[C@H]1CCCC[C@@H]1O` (racemic): the log(IA) in assay [1] is -3. For the same compound, in assay [2], the log(activity) amounted to 0.58. In assay [3], this compound registered a Kb of 7 µM and a pKb of 5.13.

For `O=c1cc(-c2ccccc2OCc2ccc(-c3cnn(CCO)c3)cc2)ccn1[C@H]1CCCC[C@@H]1O` (racemic), in assay [1], the Intrinsic activity amounted to 0.77 and the log(IA) is -0.11. In assay [2], the log(activity) worked out at 2.49. In addition, in assay [3], the Kb is 37 µM and the pKb was found to be 4.43.

Regarding `O=c1cc(-c2ccccc2OCc2ccc(-c3ncco3)cc2)ccn1[C@H]1CCCC[C@@H]1O` (racemic), in assay [1], the Intrinsic activity was determined as 0.57 and the log(IA) is -0.24. Also, the log(activity) in assay [2] came out at 1.61. For the same compound, in assay [3], the Kb was found to be 28 µM and the pKb turned out to be 4.56.

Regarding `O=c1cc(-c2ccccc2OCc2ccc(-c3nccs3)cc2)ccn1[C@H]1CCCC[C@@H]1O` (racemic), in assay [1], the Intrinsic activity came out at 0.45 and the log(IA) was -0.35. Also, the log(activity) in assay [2] was 0.8. Also, in assay [3], the Kb stood at 11 µM and the pKb was 4.96.

Turning to `O=c1cc(-c2ccccc2OCc2ccc(C(F)(F)F)cc2)ccn1[C@H]1CCCC[C@@H]1O` (racemic), in assay [1], the Intrinsic activity stood at 0.77 and the log(IA) is -0.11. Moreover, in assay [2], the log(activity) is 0.4. In assay [3], the Kb stood at 36 µM and the negative-log Kb (pKb) came out at 4.44.
